Calls of active or inactive are those of the source. No cut-off for these calls is given here.
Key:
[1] = system: SH-SY5Y; assay: Neuroprotective activity against H2O2-induced apoptosis in human SH-SY5Y cells assessed as viable cells at 50 uM pretreated for 1 hr followed by H2O2-stimulation after 4 hrs by Annexin-V-FITC/propidium iodide staining based flow cytometry (reference value: 76%); format: functional; details: read-out: Activity
[2] = system: SH-SY5Y; assay: Neuroprotective activity against H2O2-induced apoptosis in human SH-SY5Y cells assessed as late apoptotic cells at 25 uM pretreated for 1 hr followed by H2O2-stimulation after 4 hrs by Annexin-V-FITC/propidium iodide staining based flow cytometry (reference value: 15%); format: functional
[3] = system: SH-SY5Y; assay: Neuroprotective activity against H2O2-induced apoptosis in human SH-SY5Y cells assessed as early apoptotic cells at 50 uM pretreated for 1 hr followed by H2O2-stimulation after 4 hrs by Annexin-V-FITC/propidium iodide staining based flow cytometry (reference value: 6.4%); format: functional
[4] = system: SH-SY5Y; assay: Neuroprotective activity against H2O2-induced apoptosis in human SH-SY5Y cells assessed as necrotic cells at 50 uM pretreated for 1 hr followed by H2O2-stimulation after 4 hrs by Annexin-V-FITC/propidium iodide staining based flow cytometry (reference value: 2.63%); format: functional
[5] = system: SH-SY5Y; assay: Neuroprotective activity against H2O2-induced apoptosis in human SH-SY5Y cells assessed as viable cells at 25 uM pretreated for 1 hr followed by H2O2-stimulation after 4 hrs by Annexin-V-FITC/propidium iodide staining based flow cytometry (reference value: 76%); format: functional; details: read-out: Activity
[6] = system: SH-SY5Y; assay: Neuroprotective activity against H2O2-induced apoptosis in human SH-SY5Y cells assessed as late apoptotic cells at 100 uM pretreated for 1 hr followed by H2O2-stimulation after 4 hrs by Annexin-V-FITC/propidium iodide staining based flow cytometry (reference value: 15%); format: functional
[7] = system: SH-SY5Y; assay: Neuroprotective activity against H2O2-induced apoptosis in human SH-SY5Y cells assessed as reduction in nuclear fragmentation at 25 to 100 uM after 4 hrs by Hoechst 33258 staining based fluorescence microscopic analysis; format: functional, cell-based
Procedure, shortened: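 SH-SY5Y cells were incubated with H2O2 (200 μM) for 4 h, with or without compound at 25, 50 or 100 μM. Nuclei were stained with the DNA dye Hoechst 33258. Chromatin condensation and fragmented nuclei were scored by fluorescence microscopy against untreated control and H2O2-only cells.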

[8] = system: SH-SY5Y; assay: Neuroprotective activity against H2O2-induced apoptosis in human SH-SY5Y cells assessed as early apoptotic cells at 100 uM pretreated for 1 hr followed by H2O2-stimulation after 4 hrs by Annexin-V-FITC/propidium iodide staining based flow cytometry (reference value: 6.4%); format: functional
[9] = system: SH-SY5Y; assay: Neuroprotective activity against H2O2-induced apoptosis in human SH-SY5Y cells assessed as necrotic cells at 100 uM pretreated for 1 hr followed by H2O2-stimulation after 4 hrs by Annexin-V-FITC/propidium iodide staining based flow cytometry (reference value: 2.63%); format: functional
[10] = system: SH-SY5Y; assay: Neuroprotective activity against H2O2-induced apoptosis in human SH-SY5Y cells assessed as early apoptotic cells at 25 uM pretreated for 1 hr followed by H2O2-stimulation after 4 hrs by Annexin-V-FITC/propidium iodide staining based flow cytometry (reference value: 6.4%); format: functional
[11] = system: SH-SY5Y; assay: Neuroprotective activity against H2O2-induced apoptosis in human SH-SY5Y cells assessed as late apoptotic cells at 50 uM pretreated for 1 hr followed by H2O2-stimulation after 4 hrs by Annexin-V-FITC/propidium iodide staining based flow cytometry (reference value: 15%); format: functional
[12] = system: SH-SY5Y; assay: Neuroprotective activity against H2O2-induced apoptosis in human SH-SY5Y cells assessed as necrotic cells at 25 uM pretreated for 1 hr followed by H2O2-stimulation after 4 hrs by Annexin-V-FITC/propidium iodide staining based flow cytometry (reference value: 2.63%); format: functional
[13] = system: SH-SY5Y; assay: Neuroprotective activity against H2O2-induced apoptosis in human SH-SY5Y cells assessed as viable cells at 100 uM pretreated for 1 hr followed by H2O2-stimulation after 4 hrs by Annexin-V-FITC/propidium iodide staining based flow cytometry (reference value: 76%); format: functional; details: read-out: Activity
[14] = system: SH-SY5Y; assay: Neuroprotective activity against H2O2-induced morphological changes in human SH-SY5Y cells assessed as reduction in cell shrinkage after 4 hrs by phase contrast microscopic analysis; format: functional, cell-based
Procedure, shortened: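 Cells were exposed to H2O2 (200 μM) for 4 h, in the presence or absence of compound at 25, 50 or 100 μM. Cell shrinkage and other morphology were viewed by phase contrast microscopy and compared with untreated control and H2O2-only cells.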

[15] = system: SH-SY5Y; assay: Neuroprotective activity against H2O2-induced cell death in human SH-SY5Y cells assessed as increase in cell viability at 100 uM relative to control; format: functional
Procedure, shortened: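 SH-SY5Y cells exposed to H2O2, with or without test compound; viability read by MTT assay and compared with the H2O2-only model group. Trolox served as positive control. Cell viability given as means ± SEM.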

[16] = system: SH-SY5Y; assay: Neuroprotective activity against H2O2-induced cell death in human SH-SY5Y cells assessed as increase in cell viability up to 100 uM; format: functional, cell-based
Procedure, shortened: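 SH-SY5Y cells were injured with H2O2, with test compounds up to 100 μM. Viability was read by MTT assay and compared with the H2O2 model group. Trolox served as positive control. Data were reported as means ± SEM.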

| Compound | Activity [15] | Activity [16] | other results |
| --- | --- | --- | --- |
| C[C@@]12CCC[C@@](C)(O)[C@H]1CC[C@]13C=C(C(=O)O)[C@H](CC[C@H]12)C3 | >10% | – | viability at 50 µM [1]: 90%; Activity [2]: 9.28%; Activity [3]: 3.93%; Activity [4]: 0.727%; viability at 25 µM [5]: 86.2%; Activity [6]: 5.94%; Activity [7]: Active; Activity [8]: 2.58%; Activity [9]: 1.44%; Activity [10]: 3.23%; Activity [11]: 5.34%; Activity [12]: 1.29%; viability at 100 µM [13]: 90%; Activity [14]: Dose-dependent effect |
| C[C@@]1(O)[C@H](O)CC[C@@]2(C)[C@@H]3CC[C@@H]4C[C@]3(C=C4C(=O)O)CC[C@H]12 | – | inactive | – |
| C[C@@]12C[C@H](O)C[C@@](C)(C(=O)O)[C@H]1CC[C@@]13C[C@@H](CC[C@H]12)[C@@H](C(=O)O)C3 | – | inactive | – |
| C[C@@]12CCC[C@@](C)(C(=O)O)[C@H]1CC[C@]13C=C(C(=O)O)[C@H](CC[C@H]12)C3 | – | inactive | – |
| C[C@@]12CCC[C@@](C)(C=O)[C@H]1CC[C@@]13C=C(C(=O)O)[C@@H](C1)[C@@H](O)C[C@H]32 | >10% | – | – |
| C[C@@]12C[C@H](O)C[C@@](C)(C=O)[C@H]1CC[C@]13C=C(C(=O)O)[C@H](CC[C@H]12)C3 | – | inactive | – |
| CC1(C)[C@H](O)[C@@H](O)C[C@]2(C)[C@@H]1CC[C@]13C=C(C(=O)O)[C@H](CC[C@H]12)C3 | >10% | – | – |
| C[C@@]1(O)[C@H](O)CC[C@@]2(C)[C@@H]3CC[C@@H]4C[C@@]3(CC[C@H]12)C[C@@H]4C(=O)O | >10% | – | – |
| C[C@@]1(CO)CC(=O)C[C@]2(C)[C@@H]1CC[C@@]13C[C@@H](CC[C@H]12)[C@@H](C(=O)O)C3 | >10% | – | – |
| COC(=O)[C@]1(C)CC[C@H](O)[C@@]2(C)[C@@H]3CC[C@@H]4C[C@]3(C=C4C(=O)O)CC[C@@H]21 | – | inactive | – |
| C[C@@]1(CO)C[C@@H](O)C[C@]2(C)[C@@H]1CC[C@@]13C[C@@H](CC[C@H]12)[C@@H](C(=O)O)C3 | – | inactive | – |
| COC(=O)[C@]1(C)C[C@@H](O)C[C@@]2(C)[C@@H]3CC[C@@H]4C[C@@]3(CC[C@@H]21)C[C@@H]4C(=O)O | – | inactive | – |
| C[C@@]12CCC[C@@](C)(C(=O)O)[C@H]1CC[C@@]13C[C@@H](CC[C@H]12)[C@](O)(CO)C3 | – | inactive | – |
| C[C@@]1(CO)C[C@@H](O)C[C@]2(C)[C@@H]1CC[C@]13C=C(C(=O)O)[C@H](CC[C@H]12)C3 | – | inactive | – |
| COC(=O)[C@]1(C)C[C@@H](O)C[C@@]2(C)[C@@H]3CC[C@@H]4C[C@]3(C=C4C(=O)O)CC[C@@H]21 | – | inactive | – |
